Paper PMC2841442 (Journal of Medicinal Chemistry, 2010)

Tests used:
[1] = biological target: T1, NRP1 (PAE/NRP1 cells) (Homo sapiens, UniProt O14786); conditions: read-out: IC50, 125I-VEGF-A binding to PAE/NRP1 and tumor cells; cited from earlier work
[2] = system: A549 cells; test: A549 cell viability; assay type: cell-based, human
Method in brief: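 A549 cells kept in RPMI 1640 with L-glutamine, seeded at 4 × 10^3 cells/well in serum-free medium with graded 5-FU or paclitaxel, with or without test compound at 100 μM. After 44 h, XTT was added for a further 4 h (48 h total). Formazan was read at 490 nm against 595 nm reference. Three independent experiments in triplicate, mean ± SEM.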

[3] = system: HUVECs; test: VEGF-induced HUVEC migration; assay type: cell-based, human; conditions: 100 μM; VEGF 25 ng/mL; 4 h
Method in brief: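 HUVECs were pretreated 30 min with test compound or DMSO, then 1.5 × 10^5 cells in EBM/0.1% BSA were loaded into collagen I-coated transwell inserts (8 μm pores). Bottom wells held VEGF at 25 ng/mL, or medium control. Plates ran 4 h at 37 °C. Migrated underside cells were stained and counted in four fields at ×100. Three independent experiments in duplicate, mean ± SEM.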

[4] = biological target: T1, NRP1 (PAE/NRP1 cells); test: Inhibition of 125I-VEGF-A165 binding to PAE/NRP1 cells; conditions: 100 μM compound; 0.1 nM 125I-VEGF-A165; mean ± SEM, three experiments
Method in brief: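 Porcine aortic endothelial cells stably expressing NRP1 (Ham's F12, 10% FBS, hygromycin B) were grown to confluence. They received test compound (0.1−100 μM), then 0.1 nM 125I-VEGF-A165 (1200−1800 Ci/mmol). Nonspecific binding was taken with 100-fold excess unlabeled VEGF. IC50 was fitted from competition curves for compounds giving >70% inhibition at 100 μM. Three independent experiments in triplicate, mean ± SEM.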

T1 sequence (O14786 22-923): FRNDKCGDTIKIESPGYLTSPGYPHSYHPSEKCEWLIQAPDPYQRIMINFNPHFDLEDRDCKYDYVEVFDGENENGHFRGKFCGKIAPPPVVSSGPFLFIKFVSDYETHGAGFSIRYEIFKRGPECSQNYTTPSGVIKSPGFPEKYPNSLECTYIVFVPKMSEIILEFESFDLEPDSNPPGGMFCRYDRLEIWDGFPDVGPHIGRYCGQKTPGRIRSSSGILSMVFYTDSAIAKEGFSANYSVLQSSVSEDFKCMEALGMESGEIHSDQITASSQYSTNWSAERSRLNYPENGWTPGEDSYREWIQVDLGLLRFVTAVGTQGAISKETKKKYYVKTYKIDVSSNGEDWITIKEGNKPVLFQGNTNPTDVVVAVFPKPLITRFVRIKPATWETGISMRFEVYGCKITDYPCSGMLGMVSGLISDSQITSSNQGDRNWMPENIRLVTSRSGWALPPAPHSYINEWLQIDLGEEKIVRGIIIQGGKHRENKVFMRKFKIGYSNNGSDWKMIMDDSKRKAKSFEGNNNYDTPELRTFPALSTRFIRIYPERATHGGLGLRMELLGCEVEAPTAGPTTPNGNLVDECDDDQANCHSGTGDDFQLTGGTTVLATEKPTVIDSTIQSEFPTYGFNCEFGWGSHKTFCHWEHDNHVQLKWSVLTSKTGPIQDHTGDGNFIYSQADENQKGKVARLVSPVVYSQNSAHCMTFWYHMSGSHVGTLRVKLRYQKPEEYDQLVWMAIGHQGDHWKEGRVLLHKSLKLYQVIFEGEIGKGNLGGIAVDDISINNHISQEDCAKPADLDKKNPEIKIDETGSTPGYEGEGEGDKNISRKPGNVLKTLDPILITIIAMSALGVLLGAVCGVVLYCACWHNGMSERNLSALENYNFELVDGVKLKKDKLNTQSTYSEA

Compound | inhibition of 125I-VEGF binding to PAE/NRP1 cells at 100 μM [4] [%] | also measured
1: bicyclic peptide corresponding to the C-terminal 28 amino acids of VEGF-A165 [Compound 1] | – | IC50 [1]: 2 to 3 µM
N=C(N)NCCC[C@H](NC(=O)c1sccc1NS(=O)(=O)c1cccc2nsnc12)C(=O)O [Compound 2, (S)-2-(3-(Benzo[c][1,2,5]thiadiazole-4-sulfonamido)thiophene-2-carboxamido)-5-guanidinopentanoic Acid] | – | A549 cell viability ([2]; 48 h incubation): significant reduction; enhancement of the cytotoxic effect of 5-fluorouracil ([2]; A549 cells, 100 μM 2): ~10 fold; enhancement of the cytotoxic effect of paclitaxel ([2]; A549 cells, 100 μM 2): approximately 4 fold; VEGF-A induced migration of HUVECs [3]: significantly reduced
H-KPAK-OH [Compound 23] | 22 ± 1.2 | –
H-KPAQ-OH [Compound 24] | 19 ± 7.6 | –
H-KPAr-OH [Compound 22] | 22 ± 9.5 | –
H-KPaR-OH [Compound 19] | 36 ± 5.1 | –
H-kPAR-OH [Compound 18] | 51 ± 7.9 | –
